Results filed as inconclusive are left out.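 How the source made its calls, unless noted: active means growth inhibition above 25% in both replicates, a cutoff set 3 SD above the mean; inconclusive means above 25% in only one replicate; inactive means the rest.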
Legend:
[1] = S. cerevisiae growth inhibition in permissive medium (OD615), pilot counter-assay for S. cerevisiae lifespan shortening project, permissive growth control (AID 705); conditions: OD615, 24 h, at 10 µM, active compounds read high
In short: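 Test system: Saccharomyces cerevisiae strain carrying genetically modified DeaD replicative-lifespan system; buffer or medium: SC raffinose/galactose permissive medium; dosing: one dose 10 µM, DMSO 0.25% final; times: 24 h exposure, 30 °C; measured by: OD at 615 nm; read-out basis: growth inhibition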

[2] = S. cerevisiae growth inhibition in restrictive medium, OD615, pilot screen, restrictive growth control, yeast lifespan reduction project (AID 706;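 active means growth inhibition above a set limit, 3 SD over mean compound inhibition, in both replicates, cut at about 43% in these data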;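 further: modified DeaD lifespan yeast strain shifted to restrictive glucose medium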); conditions: OD615, 48 h, at 10 µM, active compounds read high
In short: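 material = engineered S. cerevisiae DeaD strain | buffer or medium = glucose-based CSMM-D restrictive medium | dosing = one concentration, 10 µM final, 0.25% DMSO | schedule = 4 h pre-growth plus 48 h compound exposure, 30 °C | detection = OD615 absorbance reading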

[3] = doxorubicin toxicity protection in MRP-1 cells – H69AR cells, CellTiter-Glo, duplicate, MRP-1 activator project, pilot screen (AID 807;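 active means viability increase at or above a cutoff of the median across tested compounds plus 3 SD, cut at about 8.5% in these data, passing the limit was not always enough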;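 further: compound pretreatment 18-22 h then 72 h combined with doxorubicin; 0% = doxorubicin alone and 100% = vehicle without doxorubicin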); conditions: H69AR viability with doxorubicin, CellTiter-Glo luminescence; at 10 µM; active compounds read high
[4] = viability of HCT116 without oncogenic beta-catenin – human colon tumor cells, pilot screen (AID 823;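 active means cell viability at or below a set limit in both duplicate runs, the limit being the all-compound median minus 4 SD, cut at about 23% in these data, passing the limit was not always enough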;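 further: 0% = wells killed by 20 µM Hyamine and 100% = untreated DMSO cell wells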); conditions: HCT116 beta-catenin knockout viability, CellTiter-Glo, 60 h; at 10 µM; active compounds read low
[5] = RAM pathway blockade in budding yeast – dse1pr::URA3 reporter, 5-FOA selection, pilot screen (AID 869;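 active means inhibition over a set limit, the all-compound mean plus 3 SD, in both replicate runs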;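 further: 0% = DMSO wells with no growth and 100% = 10 µM 1-NA-PP1 with full growth; RAM network block rescues cells from 5-FOA so hits raise OD615 growth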); conditions: S. cerevisiae dse1pr::URA3 5-FOA growth, OD615, 2 d; at 10 µM; active compounds read high; strain carries analog-sensitive mutant Cbk1 kinase
[6] = RAM signaling pathway blockade in yeast – S. cerevisiae, Pdr1DBD-CYC8 efflux-inhibited sensitized strain, primary screen (AID 1298;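 active means RAM network inhibition above 8.4% in each of two replicates, 3 SD over the compound average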;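 further: 0% = DMSO untreated cells without growth and 100% = 10 µM 1-NA-PP1 full growth; higher means more yeast growth rescued from 5-FOA killing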); conditions: S. cerevisiae cbk1-as DSE1-URA3 strain, 5-FOA growth OD615, 2 d; at 50 µM; active compounds read high

Cc1ccc(C)c(S(=O)(=O)Nc2ccccc2C(=O)Nc2cc(C)on2)c1
inactive: growth inhibition [1] -32.7% | growth inhibition [2] -4.75% | viability increase [3] -3.6% | viability [4] 77.3% | inhibition [5] 2.54% | RAM network inhibition [6] 6.23%

CCN1CCN(c2nc(SC)nc3sc4c(c23)CC(C)(C)OC4)CC1
inactive: growth inhibition [1] -15.9% | growth inhibition [2] -8.5% | viability increase [3] -5.96% | viability [4] 66.9% | inhibition [5] 1.39% | RAM network inhibition [6] 2.09%

O=C(C1=C(O)C(=O)N(CCc2ccccc2)C1c1cccnc1)c1ccco1 (centres undefined)
inactive: growth inhibition [1] -23.9% | growth inhibition [2] -2.02% | viability increase [3] -3.61% | viability [4] 104% | inhibition [5] 2.01% | RAM network inhibition [6] 2.81%

C=CCNC(=O)c1ccc2c(c1)nnn2C
inactive: growth inhibition [1] -16% | growth inhibition [2] -12.7% | viability increase [3] -0.65% | viability [4] 103% | inhibition [5] 2.63% | RAM network inhibition [6] 4.93%

CCOc1cc(OCC)cc(C(=O)Nc2cccnc2)c1
inactive: growth inhibition [1] -12.6% | growth inhibition [2] -12.7% | viability increase [3] -1.99% | viability [4] 100% | inhibition [5] 1.77% | RAM network inhibition [6] 4.32%

CCn1cc(C(=O)NCc2cccnc2)c2cc(OC)c(OC)cc2c1=O
inactive: growth inhibition [1] -18.3% | growth inhibition [2] -10% | viability increase [3] -2.26% | viability [4] 95.7% | inhibition [5] 1.67% | RAM network inhibition [6] 7.22%

COc1ccc(CNc2oc(COc3ccccc3)nc2C#N)cc1
inactive: growth inhibition [1] -9.65% | growth inhibition [2] -2.3% | viability increase [3] -2.11% | viability [4] 79% | inhibition [5] 4.33% | RAM network inhibition [6] 2.19%

CCOc1ccc(N(CC(=O)NC2CCCCCC2)S(=O)(=O)c2c(C)noc2C)cc1
inactive: growth inhibition [1] -4.29% | growth inhibition [2] -1.42% | viability increase [3] -6.44% | viability [4] 44.8% | inhibition [5] 3.02% | RAM network inhibition [6] 5.55%

COc1ccc(-c2nc(N3CCOCC3)nc3n[nH]c(N)c23)cc1
inactive: growth inhibition [1] -5.32% | growth inhibition [2] 14.9% | viability increase [3] -6.84% | viability [4] 74.7% | inhibition [5] 0.26% | RAM network inhibition [6] 3.37%

Cn1cc(S(=O)(=O)CC(=O)Nc2ccc3c(c2)OCCO3)c2ccccc21
inactive: growth inhibition [1] -14.9% | growth inhibition [2] -1.21% | viability increase [3] -1.77% | viability [4] 106% | inhibition [5] 3.01% | RAM network inhibition [6] 3.07%

Cc1cc(=O)n2[nH]c(C)c(-c3ccc(Cl)cc3)c2n1
inactive: growth inhibition [1] 3.86% | growth inhibition [2] -11.8% | viability increase [3] -5.81% | viability [4] 34.2% | inhibition [5] 2.29% | RAM network inhibition [6] 5.64%

Cc1c(Cl)cccc1NC(=O)CCN1CCCC(C)C1 (centres undefined)
inactive: growth inhibition [1] -12.9% | growth inhibition [2] 3.83% | viability increase [3] -3.58% | viability [4] 94.7% | inhibition [5] 2.28% | RAM network inhibition [6] 3.43%

CCCCNC(=O)c1ccc(NC(=O)C2CCCO2)cc1 (centres undefined)
inactive: growth inhibition [1] -3.29% | growth inhibition [2] -3.53% | viability increase [3] -0.44% | viability [4] 96.5% | inhibition [5] 1.81% | RAM network inhibition [6] 3.01%

CCSc1oc(-c2ccco2)nc1S(=O)(=O)c1ccc(F)cc1
inactive: growth inhibition [1] -15.7% | growth inhibition [2] -4.69% | viability increase [3] -3.11% | viability [4] 79% | inhibition [5] 0.335% | RAM network inhibition [6] 5.09%

COc1ccc(N2CCN(CCCNC(=O)CCCn3c(=O)[nH]c4ccsc4c3=O)CC2)cc1
inactive: growth inhibition [1] -10.8% | growth inhibition [2] -8.79% | viability increase [3] -1.23% | viability [4] 94% | inhibition [5] 2.75% | RAM network inhibition [6] 9.35%

CC(=O)Nc1cc(OC(=O)c2ccco2)cc(OC(=O)c2ccco2)c1
inactive: growth inhibition [1] -22.3% | growth inhibition [2] 3.33% | viability increase [3] -2.27% | viability [4] 103% | inhibition [5] 1.36% | RAM network inhibition [6] 5.4%

COc1cc(C2C(C(=O)c3ccco3)=C(O)C(=O)N2CCc2ccccc2)ccc1O (centres undefined)
inactive: growth inhibition [1] -1.96% | growth inhibition [2] -3.74% | viability increase [3] -3.47% | viability [4] 95.8% | inhibition [5] 0.735% | RAM network inhibition [6] -0.31%

C=C(C)Cn1c(CCNC(=O)C(C)(C)C)nc2ccccc21
inactive: growth inhibition [1] -12.7% | growth inhibition [2] 6.9% | viability increase [3] 0.45% | viability [4] 100% | inhibition [5] 2.33% | RAM network inhibition [6] 1.51%

COc1ccc(NC(=O)C(c2ccc(OC)cc2)N(C)C(=O)c2cnccn2)cc1 (centres undefined)
inactive: growth inhibition [1] 9.44% | growth inhibition [2] 2.07% | viability increase [3] -2.29% | viability [4] 101% | inhibition [5] 2.52% | RAM network inhibition [6] 1.4%

From PubChem BioAssay
